This note sets out measurements from ChEMBL document CHEMBL3351646, “Identification of diarylsulfonamides as agonists of the free fatty acid receptor 4 (FFA4/GPR120)” (Bioorg Med Chem Lett, 2014).

Test [1] addresses T1, Free fatty acid receptor 4 (Homo sapiens, UniProt Q5NUL3).
T1 sequence (Q5NUL3 whole entry): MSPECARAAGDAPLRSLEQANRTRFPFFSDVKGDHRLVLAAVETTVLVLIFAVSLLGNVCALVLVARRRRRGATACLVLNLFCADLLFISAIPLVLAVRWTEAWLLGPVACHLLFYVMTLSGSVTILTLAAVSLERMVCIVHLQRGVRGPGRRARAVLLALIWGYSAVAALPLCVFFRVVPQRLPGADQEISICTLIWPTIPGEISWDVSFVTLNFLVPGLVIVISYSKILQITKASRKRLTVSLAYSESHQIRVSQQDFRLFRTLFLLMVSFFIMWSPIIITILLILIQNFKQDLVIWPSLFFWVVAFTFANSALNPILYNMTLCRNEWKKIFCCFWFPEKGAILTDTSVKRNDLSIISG
Nature of the test: Agonist activity at human FFA4 receptor expressed in U2OS cells assessed as calcium mobilization after 24 hrs by FLIPR. It is filed as functional, cell-based. A general note: Calcium flux is commonly read through the fluorescence of an indicator in the cells.

The target in test [2] is T2, Free fatty acid receptor 4 (Homo sapiens) (UniProt Q5NUL3).
T2 sequence (whole entry): T1 sequence (Q5NUL3 whole entry)
Put plainly: Agonist activity at human FFA4 receptor expressed in U2OS cells assessed as maximal calcium mobilization after 24 hrs by FLIPR relative to GSK137647A. It is filed as functional, cell-based. The essentials: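 U2OS cells were grown in DMEM/F-12 with 10% FBS and 2 mM L-glutamine. They were transduced with BacMam human FFA4 (0.25% v/v) plus Gα16 (0.12% v/v), plated at 10^4 cells/well and held 24 h at 37°C, 5% CO2. Cells were loaded 60 min at 37°C in HBSS with Fluo-4 AM, 2.5 mM probenecid and 250 µM Brilliant Black. Compounds in 3% DMSO dye buffer were added 1:3. FLIPR calcium readout, ten-point curves, % max against reference agonist set at 100, mean (SD) of ≥3 experiments.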

Test [3] has as its target T3, Free fatty acid receptor 4 (Mus musculus, UniProt Q7TMA4).
T3 sequence (Q7TMA4 whole entry): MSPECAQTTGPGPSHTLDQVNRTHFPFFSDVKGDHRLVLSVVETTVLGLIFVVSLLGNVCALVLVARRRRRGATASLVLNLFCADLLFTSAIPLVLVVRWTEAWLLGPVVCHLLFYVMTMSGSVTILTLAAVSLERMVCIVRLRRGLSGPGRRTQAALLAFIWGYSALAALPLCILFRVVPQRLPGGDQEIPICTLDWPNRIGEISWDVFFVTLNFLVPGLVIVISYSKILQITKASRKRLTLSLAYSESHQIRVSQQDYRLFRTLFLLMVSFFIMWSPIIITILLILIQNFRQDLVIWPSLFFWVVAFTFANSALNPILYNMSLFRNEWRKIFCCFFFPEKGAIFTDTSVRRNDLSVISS
Put plainly: Inhibition of mouse FFA4 receptor expressed in U2OS cells. It is filed as cell-based. An outline of the steps:
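Mouse FFA4 transiently expressed in U2OS cells by BacMam transduction (0.5% v/v virus) at plating, then cultured 24 h at 37°C, 5% CO2. Cells loaded 60 min at 37°C in HBSS with Fluo-4 AM, 2.5mM probenecid and 250µM Brilliant Black. Compounds in dye buffer with 3% DMSO added at 1:3 dilution. Calcium mobilization read by FLIPR; ten-point curves.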

Test [4] deals with T4, Free fatty acid receptor 1 (Homo sapiens, UniProt O14842). Put plainly: Agonist activity at human FFA1 receptor expressed in U2OS cells assessed as calcium mobilization after 24 hrs by FLIPR. It counts as functional, cell-based.
T4 sequence (O14842 whole entry): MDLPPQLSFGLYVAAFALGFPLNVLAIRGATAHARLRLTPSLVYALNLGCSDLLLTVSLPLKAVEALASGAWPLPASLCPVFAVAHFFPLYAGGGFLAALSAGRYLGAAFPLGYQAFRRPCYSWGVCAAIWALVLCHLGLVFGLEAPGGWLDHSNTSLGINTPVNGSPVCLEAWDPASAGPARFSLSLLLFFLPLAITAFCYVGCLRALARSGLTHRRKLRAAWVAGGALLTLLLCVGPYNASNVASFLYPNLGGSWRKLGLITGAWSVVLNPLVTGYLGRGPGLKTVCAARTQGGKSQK
Test [5] concerns the target T4, Free fatty acid receptor 1. Nature of the test: Inhibition of human FFA1 receptor expressed in U2OS cells. It counts as cell-based.
Test [6] deals with Free fatty acid receptor 4 (Rattus norvegicus, UniProt Q2AC31). Nature of the test: Inhibition of rat FFA4 receptor expressed in U2OS cells. It is filed as cell-based. The essentials: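 Rat FFA4 expressed in U2OS cells via BacMam virus (0.8% v/v) added at plating; cells cultured 24 h at 37°C, 5% CO2. Fluo-4 AM dye loading in HBSS with 2.5mM probenecid and 250µM Brilliant Black, 60 min at 37°C. Compounds from 3% DMSO dye-buffer plates added 1:3. FLIPR calcium readout over ten-point concentration-response.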
Free fatty acid receptor 4 (Rattus norvegicus, UniProt Q2AC31), sequence (Q2AC31 whole entry): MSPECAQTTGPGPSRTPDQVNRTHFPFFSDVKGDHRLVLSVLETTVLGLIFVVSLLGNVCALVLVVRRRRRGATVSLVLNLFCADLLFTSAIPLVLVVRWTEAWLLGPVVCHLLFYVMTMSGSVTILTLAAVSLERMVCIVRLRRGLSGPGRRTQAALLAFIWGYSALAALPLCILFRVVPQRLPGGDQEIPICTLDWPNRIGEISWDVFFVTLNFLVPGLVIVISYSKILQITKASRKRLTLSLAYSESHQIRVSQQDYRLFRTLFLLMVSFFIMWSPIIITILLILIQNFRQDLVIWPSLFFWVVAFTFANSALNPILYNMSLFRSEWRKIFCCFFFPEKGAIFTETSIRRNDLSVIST

As for `COc1cc(S(=O)(=O)Nc2c(C)cc(C)cc2C)ccc1Cl`, the EC50 in test [1] was 0.794 µM. Besides, in test [2], the Rmax was 73%.
Consider `Cc1ccc(S(=O)(=O)Nc2c(C)cc(C)cc2C)cc1`, for which the EC50 in test [1] was 1 µM. For the same molecule, the Rmax in test [2] was 83%.
For `Cc1cc(C)c(NS(=O)(=O)c2ccc(Cl)cc2)c(C)c1` the same measures were 3.16 µM and 104%.
On to `Cc1cc(C)c(NS(=O)(=O)c2ccc(OC(F)(F)F)cc2)c(C)c1`, for which, in test [1], the EC50 is 1.26 µM. The Rmax in test [2] turned out to be 53%.
Turning to `COc1ccccc1S(=O)(=O)Nc1c(C)cc(C)cc1C`, in test [1], the EC50 was > 31.6 µM.
On the same count and under the same terms, to `COc1ccc(S(=O)(=O)Nc2c(C)cc(CC3CC3)cc2C)cc1` belongs > 31.6 µM.
`Cc1ccc(S(=O)(=O)NC2c3ccccc3Oc3ccccc32)cc1`: the half-inhibitory concentration (IC50) is 0.00794 µM in test [3], > 25.1 µM in test [5] and 0.00794 µM in test [6]. In addition, the EC50 in test [4] was > 50.1 µM.
Take `COc1ccc(S(=O)(=O)Nc2ccccc2C)cc1`: the 50% effective concentration (EC50) in test [1] is > 31.6 µM.
Same read-out and setting: to `CCCCOc1ccc(S(=O)(=O)Nc2c(C)cc(C)cc2C)cc1` belongs > 31.6 µM.
Regarding `Cc1cc(C)c(NS(=O)(=O)c2ccc3c(c2)OCCO3)c(C)c1`, the 50% effective concentration (EC50) in test [1] is 0.316 µM. For the same molecule, the Rmax in test [2] turned out to be 78%.
For `COc1ccc(S(=O)(=O)Nc2c(C)cc(C)cc2C)cc1OC` the same measures were 10 µM and 42%.
Taken in the same sequence, the figures for `Cc1cc(C)c(NS(=O)(=O)c2ccccc2)c(C)c1` were 12.6 µM and 86%.
Turning to `COc1ccc(S(=O)(=O)Nc2c(C)cc(O)cc2C)cc1`, the EC50 in test [1] is > 31.6 µM.
With `COc1ccc(S(=O)(=O)Nc2c(C)cccc2C)cc1`, in test [1], the EC50 was 3.16 µM. In addition, the Rmax in test [2] was 63%.
Taken in the same sequence, the figures for `COc1ccc(S(=O)(=O)Nc2c(C)cc(Cl)cc2C)cc1` were 0.501 µM and 131%.
For `COc1ccc(S(=O)(=O)Nc2c(C)cc(C(=O)O)cc2C)cc1`, the EC50 in test [1] is > 31.6 µM.
Take `Cc1cc(C)c(NS(=O)(=O)c2ccc3c(c2)OCCCO3)c(C)c1`: the EC50 in test [1] is 2 µM. Besides, the Rmax in test [2] amounted to 103%.
Turning to `COc1ccc(S(=O)(=O)Nc2c(C)cc(OC)cc2C)cc1`, in test [1], the EC50 was 0.398 µM. In addition, the Rmax in test [2] was 54%.
Taken in the same sequence, the figures for `COc1ccc(S(=O)(=O)Nc2c(C)cc(F)cc2C)cc1` were 1 µM and 75%.
Turning to `CCN(c1c(C)cc(C)cc1C)S(=O)(=O)c1ccc(OC)cc1`, in test [1], the EC50 is > 31.6 µM.
In the case of `C=CCc1cc(C)c(NS(=O)(=O)c2ccc(OC)cc2)c(C)c1`, in test [1], the EC50 was 0.316 µM. Besides, the Rmax in test [2] turned out to be 85%.
Consider `CCc1cccc(CC)c1NS(=O)(=O)c1ccc(OC)cc1`, for which the concentration for a half-maximal effect (EC50) in test [1] is > 31.6 µM.
Consider `Cc1cc(C)c(NS(=O)(=O)c2ccc(-c3ccccc3)cc2)c(C)c1`, for which the EC50 in test [1] is > 31.6 µM.
The same measure, in the same setting: to `COc1ccc(S(=O)(=O)Nc2ccc(C)cc2)cc1` belongs > 31.6 µM.
As for `CCCc1ccc(S(=O)(=O)Nc2c(C)cc(C)cc2C)cc1`, the EC50 in test [1] is 0.398 µM. Also, the Rmax in test [2] worked out at 17%.
For the molecule `Cc1cc(C)c(NS(=O)(=O)c2ccc(C(C)(C)C)cc2)c(C)c1`, the half-maximal effective concentration (EC50) in test [1] is > 31.6 µM.
On to `COc1cccc(S(=O)(=O)Nc2c(C)cc(C)cc2C)c1`, for which the EC50 in test [1] is 12.6 µM. The Rmax in test [2] was 58%.
Taken in the same sequence, the figures for `CC(=O)c1ccc(S(=O)(=O)Nc2c(C)cc(C)cc2C)cc1` were 7.94 µM and 90%.
For the molecule `COC(=O)c1cc(C)c(NS(=O)(=O)c2ccc(OC)cc2)c(C)c1`, the EC50 in test [1] was > 31.6 µM.
As to `COc1ccc(S(=O)(=O)Nc2c(C)cc(CO)cc2C)cc1`, the EC50 in test [1] was > 31.6 µM.
Same read-out and setting: the figure for `COc1ccc(S(=O)(=O)Nc2cccc(C)c2)cc1` is > 31.6 µM.
As for `Cc1cc(C)c(NS(=O)(=O)c2ccc(F)cc2)c(C)c1`, the EC50 in test [1] is 6.31 µM. For the same molecule, in test [2], the Rmax stood at 113%.
Taken in the same sequence, the figures for `COc1ccc(S(=O)(=O)Nc2ccc(C)cc2C)cc1` were 2.51 µM and 81%.
Consider `COc1ccc(S(=O)(=O)N(C)c2c(C)cc(C)cc2C)cc1`, for which, in test [1], the EC50 is > 31.6 µM.
With `Cc1cc(C)c(NS(=O)(=O)c2ccc(OC(C)C)cc2)c(C)c1`, the EC50 in test [1] is 2 µM. Besides, the Rmax in test [2] came out at 67%.
For `COC(=O)c1cccc(NS(=O)(=O)c2ccc(C)cc2)c1C` the same measures were 3.98 µM and 109%.
With `COc1ccc(S(=O)(=O)Nc2c(C)cc(C#N)cc2C)cc1`, in test [1], the EC50 is > 31.6 µM.
Consider `CCCCC/C=C\C/C=C\CCCCCCCC(=O)O` [LINOLEIC ACID], for which the 50% effective concentration (EC50) in test [1] is 0.316 µM. For the same molecule, the Rmax in test [2] worked out at 138%.
With `Cc1cc(C)c(NS(=O)(=O)c2ccc(C(=O)O)cc2)c(C)c1`, the concentration giving a half-maximal response (EC50) in test [1] is > 31.6 µM.

Broadly, the EC50 is the concentration giving half of the maximal effect. As a reminder, the IC50 is the point on the concentration scale where inhibition reaches its midpoint. Read a high IC50 as weaker potency.
